Measurements reported in ChEMBL document CHEMBL1155099, “Natural products in parallel synthesis: triazole libraries of nonactic acid” (2008).
Calls of active or inactive are those of the source.

How the values were obtained:
Format in all cases: functional, organism-based
Saccharomyces cerevisiae = assay: Antifungal activity against Saccharomyces cerevisiae at 1 mM by almar blue dye reduction assay
Method in brief: (§1)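 Single-point primary screen at 1 mM using Alamar Blue dye reduction as the growth read-out.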

Bacillus anthracis = assay: Antibacterial activity against Bacillus anthracis at 1mM by almar blue dye reduction assay
Staphylococcus aureus = assay: Antibacterial activity against Staphylococcus aureus at 1 mM by almar blue dye reduction assay; method in brief: as §1
Bacillus cereus = assay: Antibacterial activity against Bacillus cereus at 1 mM by almar blue dye reduction assay; method in brief: as §1
Escherichia coli = assay: Antibacterial activity against Escherichia coli at 1 mM by almar blue dye reduction assay; method in brief: as §1
Cryptococcus neoformans = assay: Antifungal activity against Cryptococcus neoformans at 1 mM by almar blue dye reduction assay; method in brief: as §1
Candida albicans = assay: Antifungal activity against Candida albicans at 1 mM by almar blue dye reduction assay; method in brief: as §1
Bacillus subtilis = assay: Antibacterial activity against Bacillus subtilis at 1 mM by almar blue dye reduction assay; method in brief: as §1
Pseudomonas aeruginosa = assay: Antibacterial activity against Pseudomonas aeruginosa at 1 mM by almar blue dye reduction assay; method in brief: as §1

Measured: Activity

C[C@H](C[C@@H]1CC[C@H]([C@@H](C)C(=O)N2CCCC2)O1)n1cc(C#CCc2ccccc2)nn1
inactive: all assays above

CC(C)NC(=O)[C@H](C)[C@H]1CC[C@@H](C[C@@H](C)n2cc(C#CCN3CCOCC3)nn2)O1
inactive: all assays above

C[C@H](C[C@@H]1CC[C@H]([C@@H](C)C(=O)N2CCCC2)O1)n1cc(C#CCC2CCCC2)nn1
inactive: all assays above

CCN(CC)C(=O)[C@H](C)[C@H]1CC[C@@H](C[C@@H](C)n2cc(C#CCC3CCCC3)nn2)O1
inactive: all assays above

CC(C)NC(=O)[C@H](C)[C@H]1CC[C@@H](C[C@@H](C)n2cc(C#CCOc3ccccc3)nn2)O1
inactive: all assays above

C[C@H](C[C@@H]1CC[C@H]([C@@H](C)C(=O)N(C)Cc2ccccc2)O1)n1cc(C#CCOc2cccc(-c3ccccc3)c2)nn1
inactive: all assays above

CCN(CC)C(=O)[C@H](C)[C@H]1CC[C@@H](C[C@@H](C)n2cc(C#Cc3ccccc3)nn2)O1
inactive: all assays above

CC(C)NC(=O)[C@H](C)[C@H]1CC[C@@H](C[C@@H](C)n2cc(C#Cc3ccc(Oc4ccccc4)cc3)nn2)O1
inactive: all assays above

CCC(=O)OCC#Cc1cn([C@H](C)CC2CCC([C@@H](C)C(=O)N3CCCC3)O2)nn1 (single isomer, unassigned)
inactive: all assays above

CCCCN(CC#Cc1cn([C@H](C)C[C@@H]2CC[C@H]([C@@H](C)C(=O)N3CCCC3)O2)nn1)CCCC
inactive: all assays above

Cc1cccc(NC(=O)NCC#Cc2cn([C@H](C)CC3CCC([C@@H](C)C(=O)NC(C)C)O3)nn2)c1 (single isomer, unassigned)
inactive: all assays above

C[C@H](CC1CCC([C@@H](C)C(=O)N2CCCC2)O1)n1cc(C#CCCCC#N)nn1 (single isomer, unassigned)
inactive: all assays above

C[C@H](C[C@@H]1CC[C@H]([C@@H](C)C(=O)N(C)Cc2ccccc2)O1)n1cc(C#CCCCC#N)nn1
inactive: all assays above

C[C@H](C[C@@H]1CC[C@H]([C@@H](C)C(=O)N(C)Cc2ccccc2)O1)n1cc(C#Cc2ccccc2)nn1
inactive: all assays above

CCCCN(CC#Cc1cn([C@H](C)C[C@@H]2CC[C@H]([C@@H](C)C(=O)NC(C)C)O2)nn1)CCCC
inactive: all assays above

C[C@H](C[C@@H]1CC[C@H]([C@@H](C)C(=O)N2CCCC2)O1)n1cc(C#CCN2CCOCC2)nn1
inactive: all assays above

C[C@H](C[C@@H]1CC[C@H]([C@@H](C)C(=O)N2CCN(CC3CCCO3)CC2)O1)n1cc(C#CCN(C)C)nn1 (stereo partly specified)
inactive: all assays above

C[C@H](C[C@@H]1CC[C@H]([C@@H](C)C(=O)N2CCCC2)O1)n1cc(C#Cc2ccccc2)nn1
not listed: Saccharomyces cerevisiae
inactive: all other assays above
